Published values gathered from unrelated publications.
Values after ≈ are worked out from the molar mass of the structure shown.

SMILES	organism	test	test system	setting	endpoint	value
CC1(C)S[C@@H]2[C@H](NC(=O)[C@H](N)c3ccccc3)C(=O)N2[C@H]1C(=O)O	Kocuria	microbial growth, broth dilution	–	–	MIC	1.34 µM
CCOC(=O)/C=C1/SC(N/N=C/c2c(-c3ccc(F)cc3)nc3ncccn23)=NC1=O	Pseudomonas aeruginosa	microbial growth, well diffusion	ATCC27853	100 µg/mL	inhibition zone	11 mm
O=C(O)c1cn(C2CC2)c2cc(N3CCNCC3)c(F)cc2c1=O	Pseudomonas aeruginosa	microbial growth, broth dilution	–	–	MIC90	1.56 µM (≈ 0.517 µg/mL)
CN[C@H](CC(C)C)C(=O)N[C@H]1C(=O)N[C@@H](CC(N)=O)C(=O)N[C@H]2C(=O)N[C@H]3C(=O)N[C@H](C(=O)N[C@H](C(=O)O)c4cc(O)cc(O)c4-c4cc3ccc4O)[C@H](O)c3ccc(c(Cl)c3)Oc3cc2cc(c3O[C@@H]2O[C@H](CO)[C@@H](O)[C@H](O)[C@H]2O[C@H]2C[C@](C)(N)[C@H](O)[C@H](C)O2)Oc2ccc(cc2Cl)[C@H]1O	Kocuria	microbial growth, broth dilution	–	–	MIC	0.67 µM
CO[C@H]1/C=C/O[C@@]2(C)Oc3c(C)c(O)c4c(c3C2=O)C2=NC3(CCN(CC(C)C)CC3)NC2=C(NC(=O)/C(C)=C\C=C\[C@H](C)[C@H](O)[C@@H](C)[C@@H](O)[C@@H](C)[C@H](OC(C)=O)[C@@H]1C)C4=O	Mycobacteroides abscessus	microbial growth, agar dilution	ATCC19977	–	MIC	11.2 µM
CNC(C)C1CCC(N)C(OC2C(N)CC(N)C(OC3OCC(C)(O)C(NC)C3O)C2O)O1 (stereo not shown)	Pseudomonas aeruginosa	microbial killing, broth dilution	ATCC27853	24 h	MBC	8000 µM (≈ 3820 µg/mL)
COc1ccc(C=NNC(=O)CSc2nc3c(C)cccc3c(=O)n2-c2ccccc2)cc1OS(C)(=O)=O	Pseudomonas aeruginosa	microbial growth, well diffusion	–	20 µg/mL	inhibition zone	2 mm
Cc1ccc2[nH]nc(-c3nnc(Nc4ccc(F)cc4Cl)s3)c2c1	Pseudomonas aeruginosa	microbial growth	ATCC27853	–	MIC	96.1 µg/mL
CC(=O)c1sc(N/N=C/c2c(-c3ccccc3)nc3ncccn23)nc1C	Pseudomonas aeruginosa	microbial growth, well diffusion	ATCC27853	100 µg/mL	inhibition zone	14 mm
CCCS(=O)(=O)Oc1ccc(C=NNC(=O)CSc2nc3c(C)cccc3c(=O)n2-c2ccccc2)cc1OC	Pseudomonas aeruginosa	microbial growth, well diffusion	–	20 µg/mL	inhibition zone	2 mm
